# Assay results as given in ChEMBL document CHEMBL1125814, “Folic acid analogues lacking the 2-carbon are substrates for folylpolyglutamate synthetase and inhibit cell growth” (J Med Chem, 1991).
# What was measured:
# L1210 = experiment: Compound was tested for inhibition of L1210 cell growth.; format: functional, cell-based; settings: Mus musculus
# Method in brief: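 Exponentially growing L1210 mouse leukemia cells seeded at (2.0–2.5) × 10^4/mL in RPMI-1640 with 10% dialyzed fetal bovine serum. Compound added in phosphate-buffered saline. Incubated 72 h at 37 °C, 5% CO2, humidified. Cells counted with a Coulter counter. IC50 taken from 1 or 2 experiments.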
# [1] = Ratio of relative Vmax to that of Km values.; format: ADME
# [2] = Relative maximal velocity (Vmax) as folylpolyglutamate synthetase substrate of the compound.; format: ADME
SMILES,IC50 (L1210) [µM],Ratio [1],Relative Vmax [2]
NC(=O)c1nc(CN(C=O)c2ccc(C(=O)NC(CCC(=O)O)C(=O)O)cc2)cnc1N (stereo not given),85,2.6,1.84
CN(Cc1cnc2nc(N)nc(N)c2n1)c1ccc(C(=O)N[C@@H](CCC(=O)O)C(=O)O)cc1 [METHOTREXATE],–,0.9,0.99
Nc1nc2ncc(CNc3ccc(C(=O)N[C@@H](CCC(=O)O)C(=O)O)cc3)nc2c(=O)[nH]1 [FOLIC ACID],–,1,1
Nc1nc(N)c2nc(CNc3ccc(C(=O)N[C@@H](CCC(=O)O)C(=O)O)cc3)cnc2n1 [AMINOPTERIN],–,10.1,1.59
NC(=O)c1nc(CNc2ccc(C(=O)NC(CCC(=O)O)C(=O)O)cc2)cnc1N (stereo not given),5.5,1.52,0.99
N#Cc1nc(CNc2ccc(C(=O)NC(CCC(=O)O)C(=O)O)cc2)cnc1N (stereo not given),217,0.7,1.06
